Test results as given in ChEMBL document CHEMBL1122649, “3-Alkyl-2-aryl-3H-naphth[1,2-d]imidazoles, a novel class of nonacidic antiinflammatory agents” (J Med Chem, 1984).

How the values were obtained:
Assay type in all cases: functional
Rattus norvegicus [1] = experiment: Antiinflammatory activity measured as the percentage inhibition of edema in carrageenan induced rat paw after peroral administration of 200 mg/kg of compound; conditions: route oral
Method in brief: (§1)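 Female Wistar rats (120–150 g), 10 per dose, dosed orally with an aqueous suspension in 0.5% methocel (10 mL/kg) 1 h before 0.05 mL of 1% carrageenin in saline was injected into the right hind paw aponeurosis. Paw volume was read plethysmographically at injection and 4 h later. Inhibition is given relative to vehicle controls. Screening dose 200 mg/kg; 100 mg/kg was tested when inhibition exceeded 30%. Student's t test.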

Rattus norvegicus [2] = experiment: Antiinflammatory activity was measured as the percentage inhibition of edema in carrageenan induced rat paw after peroral administration of 100 mg/kg of compound; conditions: route oral; method in brief: as §1
Rattus norvegicus [3] = species: Rattus norvegicus; experiment: Compound was evaluated for its analgesic activity by Randall-Selitto test in comparison with that of Aspirine
Method in brief: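 Randall–Selitto pain threshold, measured on the inflamed right hind paw of male Wistar rats (170–200 g), 10 per dose. Edema was induced with 0.1 mL of 20% yeast suspension in saline. Oral dosing in 0.5% methocel (10 mL/kg), highest dose one-fifth of LD50, then scaling down through 100, 50, 20, 10, 5 and 2 mg/kg. Threshold read before dosing, then hourly for 6 h. Potency expressed relative to aspirin = 1.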

Rattus norvegicus [4] = species: Rattus norvegicus; experiment: Compound was evaluated for its antipyretic activity by antipyresis effect in comparison with that of Aspirin.
Method in brief: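 Male Sprague-Dawley rats (120–150 g), 6 per dose, starved 18 h and kept at 24 °C; rats above 38 °C were excluded. Fever was induced by subcutaneous 1 mL of filtered 5% peptone preincubated 48 h at 37 °C. Oral doses as in the analgesic test (top dose one-fifth of LD50, stepping down). Rectal thermocouple readings from 4 h after injection, then hourly for 4 h. Activity relative to aspirin = 1.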

Rattus norvegicus [5] = experiment: Compound was evaluated for its antiinflammatory activity in the cotton pellet induced granuloma(CPG) in normal rats at the dose 50 mg/kg p.o.; conditions: route oral
Method in brief: (§2)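 Male Wistar rats (150–180 g), 7 per group. Two sterile 50 mg cotton pellets were implanted subcutaneously in the interscapular region under ether. Oral dosing in 0.5% methocel (10 mL/kg) daily for 6 days, starting 6 h after surgery. Animals were killed 24 h after the last dose; pellets with granuloma were dried 24 h at 80 °C. Percent inhibition versus vehicle controls.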

Rattus norvegicus [6] = experiment: Compound was evaluated for its gastroulcerogenic effect in rats at a peroral dose of 200 mg/kg, P<0.05.; conditions: route oral
Rattus norvegicus [7] = experiment: (§3) Compound was evaluated for its antiinflammatory activity by adjuvant-induced polyarthritis test in rats at a dosage of 100 mg/kg administered orally; conditions: route oral
Method in brief: (§4)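 Female Wistar rats (130–150 g), 8 per dose. Killed Mycobacterium butyricum (0.6 mg in 0.1 mL mineral oil) was injected into the right hind plantar aponeurosis. Oral dosing in 0.5% methocel, once daily, curative scheme from day 14 to day 27. Read-outs: percent change in hind-paw volume versus controls; Newbould 0–4 lesion scores for front paws, tail and ears; plasma inflammation units by nephelometric turbidity before and after 30 min at 56 °C on day 27.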

Rattus norvegicus [8] = experiment: Compound was evaluated for its antiinflammatory activity in the cotton pellet induced granuloma(CPG) in normal rats at the dose 200 mg/kg p.o.; conditions: route oral; method in brief: as §2
Rattus norvegicus [9] = experiment: Compound was evaluated for its gastroulcerogenic effect in rats at a peroral dose of 200 mg/kg; conditions: route oral
Rattus norvegicus [10] = experiment: as §3; parameters: unit not given beside the values; conditions: route oral; method in brief: as §4
Rattus norvegicus [11] = experiment: (§5) Compound was evaluated for its antiinflammatory activity by adjuvant-induced polyarthritis test in rats at a dosage of 200 mg/kg administered orally; conditions: route oral; method in brief: as §4
Rattus norvegicus [12] = experiment: as §5; parameters: unit not given beside the values; conditions: route oral; method in brief: as §4
Rattus norvegicus [13] = experiment: Compound was evaluated for its antiinflammatory activity in the cotton pellet induced granuloma(CPG) in normal rats at the dose 100 mg/kg p.o.; conditions: route oral; method in brief: as §2
Rattus norvegicus [14] = experiment: Compound was evaluated for its antiinflammatory activity by adjuvant-induced polyarthritis test in rats at a dosage of 50 mg/kg administered orally; conditions: route oral; method in brief: as §4

CCCCn1c(-c2ccc(OC)cc2)nc2c3ccccc3ccc21
inhibition in vivo at 200 mg/kg (Rattus norvegicus [1]): 25%

COc1ccc(-c2nc3c4ccccc4ccc3n2C)cc1C
inhibition in vivo at 100 mg/kg (Rattus norvegicus [2]): 24%
inhibition in vivo at 200 mg/kg (Rattus norvegicus [1]): 35%

CC(=O)Oc1ccccc1C(=O)O [ASPIRIN]
Activity (Rattus norvegicus [3]): 1
Activity (Rattus norvegicus [4]): 1
inhibition in vivo at 50 mg/kg (Rattus norvegicus [5]): 24%
Ulcerogenic index (Rattus norvegicus [6]): 1.6

Cc1ccc(-c2nc3c4ccccc4ccc3n2C)cc1
inhibition in vivo at 200 mg/kg (Rattus norvegicus [1]): 21%

C=Cn1c(-c2ccc(OC)cc2)nc2c3ccccc3ccc21
Activity (Rattus norvegicus [3]): 1.1
Activity (Rattus norvegicus [4]): 6.9
Arthritis scores (Rattus norvegicus [7]): 39
Inflammation units (Rattus norvegicus [7]): 61
inhibition in vivo at 200 mg/kg (Rattus norvegicus [8]): 31%
inhibition in vivo at 100 mg/kg (Rattus norvegicus [2]): 48%
inhibition in vivo at 200 mg/kg (Rattus norvegicus [1]): 58%
Ulcerogenic index (Rattus norvegicus [9]): 0.3
Mean volume of hind paws (Rattus norvegicus [10]): 34

COc1ccc(-c2nc3c4ccccc4ccc3n2C2CCCCC2)cc1
inhibition in vivo at 200 mg/kg (Rattus norvegicus [1]): 16%

Cn1c(-c2ccc(Cl)cc2)nc2c3ccccc3ccc21
inhibition in vivo at 200 mg/kg (Rattus norvegicus [1]): 21%

COc1ccccc1-c1nc2c3ccccc3ccc2n1C
inhibition in vivo at 200 mg/kg (Rattus norvegicus [1]): 0%

CCCn1c(-c2ccc(OC)cc2)nc2c3ccccc3ccc21
inhibition in vivo at 200 mg/kg (Rattus norvegicus [1]): 20%

CC(=O)Nc1ccc(-c2nc3c4ccccc4ccc3n2C)cc1
inhibition in vivo at 100 mg/kg (Rattus norvegicus [2]): 29%
inhibition in vivo at 200 mg/kg (Rattus norvegicus [1]): 35%

Cn1c(-c2cccs2)nc2c3ccccc3ccc21
Activity (Rattus norvegicus [3]): 1
Activity (Rattus norvegicus [4]): 0.9
Arthritis scores (Rattus norvegicus [11]): 24
Inflammation units (Rattus norvegicus [11]): 18
inhibition in vivo at 200 mg/kg (Rattus norvegicus [8]): 31%
inhibition in vivo at 100 mg/kg (Rattus norvegicus [2]): 31%
inhibition in vivo at 200 mg/kg (Rattus norvegicus [1]): 40%
Mean volume of hind paws (Rattus norvegicus [12]): 23
Ulcerogenic index (Rattus norvegicus [9]): 0.12

CN(C)c1ccc(-c2nc3c4ccccc4ccc3n2C)cc1
inhibition in vivo at 100 mg/kg (Rattus norvegicus [13]): 24%
inhibition in vivo at 100 mg/kg (Rattus norvegicus [2]): 54%
inhibition in vivo at 200 mg/kg (Rattus norvegicus [1]): 68%
Ulcerogenic index (Rattus norvegicus [6]): 1.07

Cl.Cl.Cn1c(-c2cccnc2)nc2c3ccccc3ccc21
inhibition in vivo at 200 mg/kg (Rattus norvegicus [1]): 12%

Cn1c(-c2ccccc2O)nc2c3ccccc3ccc21
inhibition in vivo at 200 mg/kg (Rattus norvegicus [1]): 1%

CCC(CC)n1c(-c2ccc(OC)cc2)nc2c3ccccc3ccc21
inhibition in vivo at 200 mg/kg (Rattus norvegicus [1]): 11%

CCC(C)n1c(-c2ccc(OC)cc2)nc2c3ccccc3ccc21 (stereo not drawn)
inhibition in vivo at 200 mg/kg (Rattus norvegicus [1]): 18%

COc1ccc(-c2nc3c(ccc4ccccc43)[nH]2)cc1
inhibition in vivo at 200 mg/kg (Rattus norvegicus [1]): 10%

Cn1c(-c2ccc(O)cc2)nc2c3ccccc3ccc21
inhibition in vivo at 200 mg/kg (Rattus norvegicus [1]): 4%

Cn1c(-c2ccc(OCC(=O)O)cc2)nc2c3ccccc3ccc21
inhibition in vivo at 200 mg/kg (Rattus norvegicus [1]): 7%

COc1ccc(-c2nc3c4ccccc4ccc3n2C(C)CO)cc1 (stereo not drawn)
inhibition in vivo at 100 mg/kg (Rattus norvegicus [2]): 31%
inhibition in vivo at 200 mg/kg (Rattus norvegicus [1]): 35%

COc1ccc(-c2nc3c4ccccc4ccc3n2C(C)(C)C)cc1
inhibition in vivo at 200 mg/kg (Rattus norvegicus [1]): 19%

CCn1c(-c2ccc(OC)cc2)nc2c3ccccc3ccc21
Activity (Rattus norvegicus [3]): 1.1
Activity (Rattus norvegicus [4]): 2.9
Arthritis scores (Rattus norvegicus [11]): 21
Inflammation units (Rattus norvegicus [11]): 35
inhibition in vivo at 200 mg/kg (Rattus norvegicus [8]): 31%
inhibition in vivo at 100 mg/kg (Rattus norvegicus [2]): 49%
inhibition in vivo at 200 mg/kg (Rattus norvegicus [1]): 52%
Mean volume of hind paws (Rattus norvegicus [12]): 21
Ulcerogenic index (Rattus norvegicus [6]): 0.09

C=C(C)n1c(-c2ccc(OC)cc2)nc2c3ccccc3ccc21
Arthritis scores (Rattus norvegicus [7]): 70
Inflammation units (Rattus norvegicus [7]): 68
inhibition in vivo at 100 mg/kg (Rattus norvegicus [2]): 54%
inhibition in vivo at 200 mg/kg (Rattus norvegicus [1]): 58%
Mean volume of hind paws (Rattus norvegicus [10]): 38

Cc1cc(-c2nc3c4ccccc4ccc3n2C)cc(C)c1N(C)C
inhibition in vivo at 200 mg/kg (Rattus norvegicus [1]): 14%

CCOc1ccc(-c2nc3c4ccccc4ccc3n2C)cc1
Activity (Rattus norvegicus [3]): 0.3
Activity (Rattus norvegicus [4]): 2.2
Arthritis scores (Rattus norvegicus [11]): 43
Inflammation units (Rattus norvegicus [11]): 60
inhibition in vivo at 200 mg/kg (Rattus norvegicus [8]): 40%
inhibition in vivo at 100 mg/kg (Rattus norvegicus [2]): 37%
inhibition in vivo at 200 mg/kg (Rattus norvegicus [1]): 45%
Mean volume of hind paws (Rattus norvegicus [12]): 25
Ulcerogenic index (Rattus norvegicus [6]): 0.21

CCCCC1C(=O)N(c2ccccc2)N(c2ccccc2)C1=O [PHENYLBUTAZONE]
Activity (Rattus norvegicus [3]): 6.5
Activity (Rattus norvegicus [4]): 4
inhibition in vivo at 50 mg/kg (Rattus norvegicus [5]): 38%
Arthritis scores (Rattus norvegicus [14]): 58
Inflammation units (Rattus norvegicus [14]): 68
Mean volume of hind paws (Rattus norvegicus [14]): 45
Ulcerogenic index (Rattus norvegicus [6]): 1.4

COc1ccc(-c2nc3c4ccccc4ccc3n2C2CC2)cc1
Activity (Rattus norvegicus [3]): 0.7
Activity (Rattus norvegicus [4]): 0.8
inhibition in vivo at 200 mg/kg (Rattus norvegicus [8]): 11%
inhibition in vivo at 100 mg/kg (Rattus norvegicus [2]): 53%
inhibition in vivo at 200 mg/kg (Rattus norvegicus [1]): 56%
Ulcerogenic index (Rattus norvegicus [9]): 0.29

Cn1c(-c2cccc(Cl)c2)nc2c3ccccc3ccc21
inhibition in vivo at 200 mg/kg (Rattus norvegicus [1]): 7%

COc1ccc(-c2nc3c4ccccc4ccc3n2CCO)cc1
inhibition in vivo at 200 mg/kg (Rattus norvegicus [1]): 11%

Cn1c(-c2ccc3c(c2)OCO3)nc2c3ccccc3ccc21
inhibition in vivo at 200 mg/kg (Rattus norvegicus [1]): 28%

COc1ccc(-c2nc3c4ccccc4ccc3n2CC(C)C)cc1
inhibition in vivo at 200 mg/kg (Rattus norvegicus [1]): 30%

CNc1ccc(-c2nc3c4ccccc4ccc3n2C)cc1
inhibition in vivo at 100 mg/kg (Rattus norvegicus [13]): 33%
inhibition in vivo at 100 mg/kg (Rattus norvegicus [2]): 47%
inhibition in vivo at 200 mg/kg (Rattus norvegicus [1]): 59%
Ulcerogenic index (Rattus norvegicus [6]): 0.16

Cn1c(-c2ccc[nH]2)nc2c3ccccc3ccc21
inhibition in vivo at 200 mg/kg (Rattus norvegicus [1]): 1%

Cl.Cn1c(-c2ccccn2)nc2c3ccccc3ccc21
inhibition in vivo at 200 mg/kg (Rattus norvegicus [1]): 24%

Cn1c(-c2ccncc2)nc2c3ccccc3ccc21
Activity (Rattus norvegicus [3]): 2.4
Activity (Rattus norvegicus [4]): 1.4
Arthritis scores (Rattus norvegicus [11]): 10
Inflammation units (Rattus norvegicus [11]): 3
inhibition in vivo at 200 mg/kg (Rattus norvegicus [8]): 33%
inhibition in vivo at 100 mg/kg (Rattus norvegicus [2]): 44%
inhibition in vivo at 200 mg/kg (Rattus norvegicus [1]): 63%
Mean volume of hind paws (Rattus norvegicus [12]): 20
Ulcerogenic index (Rattus norvegicus [9]): 0.31

Cc1cc(-c2nc3c4ccccc4ccc3n2C)ccc1N(C)C
Activity (Rattus norvegicus [3]): 2.8
Activity (Rattus norvegicus [4]): 10.5
Arthritis scores (Rattus norvegicus [7]): 69
Inflammation units (Rattus norvegicus [7]): 84
inhibition in vivo at 100 mg/kg (Rattus norvegicus [13]): 38%
inhibition in vivo at 100 mg/kg (Rattus norvegicus [2]): 64%
inhibition in vivo at 200 mg/kg (Rattus norvegicus [1]): 69%
Ulcerogenic index (Rattus norvegicus [9]): 0.21
Mean volume of hind paws (Rattus norvegicus [10]): 42

COc1ccc(-c2nc3c4ccccc4ccc3n2C(C)C)cc1 [TOMOXIPROLE]
Activity (Rattus norvegicus [3]): 2.2
Activity (Rattus norvegicus [4]): 0.7
Arthritis scores (Rattus norvegicus [7]): 77
Inflammation units (Rattus norvegicus [7]): 93
inhibition in vivo at 200 mg/kg (Rattus norvegicus [8]): 45%
inhibition in vivo at 100 mg/kg (Rattus norvegicus [2]): 45%
inhibition in vivo at 200 mg/kg (Rattus norvegicus [1]): 48%
Mean volume of hind paws (Rattus norvegicus [10]): 43

COc1cccc(-c2nc3c4ccccc4ccc3n2C)c1
inhibition in vivo at 200 mg/kg (Rattus norvegicus [1]): 21%

CC(C)Oc1ccc(-c2nc3c4ccccc4ccc3n2C)cc1
inhibition in vivo at 100 mg/kg (Rattus norvegicus [2]): 25%
inhibition in vivo at 200 mg/kg (Rattus norvegicus [1]): 31%

CC(=O)Oc1ccc(-c2nc3c4ccccc4ccc3n2C)cc1
inhibition in vivo at 200 mg/kg (Rattus norvegicus [1]): 8%
